Measurements taken from ChEMBL document CHEMBL4007431, “Systematic variation of the benzenesulfonamide part of the GluN2A selective NMDA receptor antagonist TCN-201” (Eur J Med Chem, 2017).
Activity calls are given as the source filed them. The rule behind the calls is not given here.

What was measured:
Format in all cases: cell-based
[1] = target: Glutamate NMDA receptor; Grin1/Grin2b (Rattus norvegicus) (UniProt P35439+Q00960); test: Antagonist activity at rat GluN1A/GluN2B receptor expressed in Xenopus laevis oocytes assessed as inhibition of glutamate/glycine-induced channel current at 10 uM at -70 mV holding potential by two electrode voltage clamp method
Procedure, shortened: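 Oocytes were injected with GluN1a and GluN2B cRNA and recorded by TEVC with glutamate/glycine activation. Compounds tested at 10 µM, n = 5. One-way ANOVA with Tukey post hoc test.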

[2] = target: Glutamate NMDA receptor; Grin1/Grin2a (Rattus norvegicus, UniProt P35439+Q00959); test: Antagonist activity at rat GluN1A/GluN2A receptor expressed in Xenopus laevis oocytes assessed as inhibition of glutamate/glycine-induced channel current at -70 mV holding potential by two electrode voltage clamp method
Procedure, shortened: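 Oocytes (stage V, defolliculated) coinjected with 0.8 ng GluN1a and 0.8 ng GluN2A cRNA. TEVC at room temperature, holding −70 mV, perfusion with Ba2+-Ringer (10 HEPES, 90 NaCl, 1 KCl, 1.5 BaCl2 mmol/L, pH 7.4). Currents evoked by glutamate plus glycine. Compounds diluted from 10 mM DMSO stocks into agonist solution, 1 nM to 10 µM final. n = 5 oocytes per concentration. Logistic fit with minimum 0% and maximum 100%; x0 taken as the half-maximal inhibition.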

[3] = target: T1, Glutamate NMDA receptor; Grin1/Grin2a (Rattus norvegicus) (UniProt P35439+Q00959); test: Antagonist activity at rat GluN1A/GluN2A receptor expressed in Xenopus laevis oocytes assessed as inhibition of glutamate/glycine-induced channel current at 500 nM at -70 mV holding potential by two electrode voltage clamp method relative to TCN-201
Procedure, shortened: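 GluN1a/GluN2A-coinjected oocytes (0.8 ng of each cRNA) under TEVC at −70 mV and room temperature, perfused with Ba2+-Ringer at pH 7.4. 10 µM (S)-glutamate and 10 µM glycine open the channel. Compound at 500 nM final (from 10 mM DMSO stock) in agonist solution. Current inhibition compared with the lead. At least five oocytes each. One-way ANOVA with Tukey post hoc test.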

[4] = target: T1, Glutamate NMDA receptor; Grin1/Grin2a (Rattus norvegicus); test: Potency index, ratio of TCN-201 IC50 to compound IC50 for rat GluN1A/GluN2A receptor expressed in Xenopus laevis oocytes

| fold change (FC) [3] | Structure (SMILES) | also measured |
| --- | --- | --- |
| – | O=C(NNC(=O)c1ccc(CNS(=O)(=O)c2ccc(F)c(Cl)c2)cc1)c1ccccc1 | inhibition [1]: inactive; IC50 [2]: 512 nM |
| -0.092 | O=C(NNC(=O)c1ccc(CNS(=O)(=O)c2ccccc2Cl)cc1)c1ccccc1 | – |
| 0.161 | O=C(NNC(=O)c1ccc(CNS(=O)(=O)c2cccc([N+](=O)[O-])c2)cc1)c1ccccc1 | – |
| 1.27 | O=C(NNC(=O)c1ccc(CNS(=O)(=O)c2cccc(Br)c2)cc1)c1ccccc1 | inhibition [1]: inactive; Ratio IC50 [4]: 2.5; IC50 [2]: 204 nM |
| 0.283 | O=C(O)c1ccc(S(=O)(=O)NCc2ccc(C(=O)NNC(=O)c3ccccc3)cc2)cc1 | – |
| -0.062 | COc1cccc(S(=O)(=O)NCc2ccc(C(=O)NNC(=O)c3ccccc3)cc2)c1 | – |
| 0.045 | O=C(NNC(=O)c1ccc(CNS(=O)(=O)c2ccccc2Br)cc1)c1ccccc1 | – |
| 0.397 | O=C(NNC(=O)c1ccc(CNS(=O)(=O)c2ccccc2[N+](=O)[O-])cc1)c1ccccc1 | – |
| 0.529 | O=C(NNC(=O)c1ccc(CNS(=O)(=O)c2cccs2)cc1)c1ccccc1 | – |
| 0.351 | O=C(NNC(=O)c1ccc(CNS(=O)(=O)c2ccccc2)cc1)c1ccccc1 | – |
| 0.28 | Cc1cccc(S(=O)(=O)NCc2ccc(C(=O)NNC(=O)c3ccccc3)cc2)c1 | – |
| 0.103 | O=C(NNC(=O)c1ccc(CNS(=O)(=O)c2ccc(F)cc2)cc1)c1ccccc1 | – |
| 0.151 | N#Cc1cccc(S(=O)(=O)NCc2ccc(C(=O)NNC(=O)c3ccccc3)cc2)c1 | – |
| 1.21 | O=C(NNC(=O)c1ccc(CNS(=O)(=O)c2cccc(Cl)c2)cc1)c1ccccc1 | – |
| 0.379 | Nc1ccc(S(=O)(=O)NCc2ccc(C(=O)NNC(=O)c3ccccc3)cc2)cc1 | – |
| 0.315 | O=C(NNC(=O)c1ccc(CNS(=O)(=O)c2ccc(Br)cc2)cc1)c1ccccc1 | – |
| 0.151 | O=C(NNC(=O)c1ccc(CNS(=O)(=O)c2cccnc2)cc1)c1ccccc1 | – |
| 0.051 | O=C(NNC(=O)c1ccc(CNS(=O)(=O)c2ccc(I)cc2)cc1)c1ccccc1 | – |
| 1.19 | O=C(NNC(=O)c1ccc(CNS(=O)(=O)c2cccc(I)c2)cc1)c1ccccc1 | – |
| 0.279 | O=C(NNC(=O)c1ccc(CNS(=O)(=O)c2ccc(Cl)cc2)cc1)c1ccccc1 | – |
| 0.019 | O=C(NNC(=O)c1ccc(CNS(=O)(=O)c2ccccc2F)cc1)c1ccccc1 | – |
| 0.002 | O=C(NNC(=O)c1ccc(CNS(=O)(=O)c2ccc([N+](=O)[O-])cc2)cc1)c1ccccc1 | – |
| 0.818 | O=C(NNC(=O)c1ccc(CNS(=O)(=O)c2cccc(F)c2)cc1)c1ccccc1 | – |
